The results in this text go back to PMC5562219 (Theranostics, 2017).

For series [1], the system named is MHC-I molecules in ischemic brain. Kind of series: In vivo and ex vivo NIRF imaging in photothrombotic stroke mice. Set-up: species or system mouse. Put shortly:
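Photothrombotic stroke in male C57BL/6 mice (6 weeks old), with brains illuminated 15 min and lesions confirmed by T2 MRI at 24 h. Cy5.5-labelled probe or scrambled control probe given i.v. via tail vein (10 nM, 200 μL PBS pH 7.4). Serial brain NIRF imaging 1–24 h (ex 675 nm, em 695 nm long pass). TBR taken as ischemic/contralateral hemisphere. Brain, heart, spleen, liver, kidney and lung then imaged ex vivo; n=6, mean±SEM.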

Series [2] concerns primary cultured cortical neurons. Put plainly: CCK-8 assay on neuronal cultures. Format: cell-based, mouse. As to conditions: CCK-8, neuronal cultures treated with different dilutions of the probes for 24 h.

Turning to K(Cy5.5)ALYNFATM [Cy5.5-H2BP], the “ex vivo NIRF signal intensity in the kidney” value in series [1] (24 h after injection of the probe, suggests excretion mainly via the kidney) is on record as “high signal intensity”. For the same substance, the “target background ratio (TBR), ischemic/contralateral hemisphere” value in series [1] (24 h after probe administration, compared with Cy5.5-H2CP probe, n=6 per group) is “significantly enhanced”. Also, the “TBR values in brain versus other organs” value in series [1] (ex vivo NIRF images, brain, heart, liver, spleen, lung, kidney, n=6) is “significantly higher in the brain than in other organs”. Also, the “time of peak NIRF signal intensity post-injection” value in series [1] (photothrombosis model mice, tail vein injection, 10 nM, 200 μL in PBS pH 7.4) was “approximately 8 h”. For the same substance, the cytotoxicity to neurons result in series [2] is recorded as “low cytotoxicity”.
